Laboratory results reported in ChEMBL document CHEMBL3526072 (Drug Metab Dispos, 2011).

Assays:
[1] = tested on: Rattus norvegicus; assay: Ratio of compound AUC to verapamil AUC in Sprague-Dawley rat treated with 10 mg/kg, po of verapamil; format: ADME, organism-based; parameters: dose 10 mg/kg, route oral; conditions: in vivo
[2] = tested on: Rattus norvegicus; assay: Ratio of compound AUC to verapamil AUC in streptozotocin-induced diabetes mellitus model of Sprague-Dawley rat treated with 10 mg/kg, po of verapamil; format: ADME, organism-based; parameters: dose 10 mg/kg, route oral; conditions: in vivo
[3] = Cmax in streptozotocin-induced diabetes mellitus model of Sprague-Dawley rat portal vein plasma at 10 mg/kg, po; format: ADME, organism-based; parameters: dose 10 mg/kg, route oral
[4] = AUC (0 to 90 mins) in streptozotocin-induced diabetes mellitus model of Sprague-Dawley rat portal vein plasma at 10 mg/kg, po; format: ADME, organism-based; parameters: time < 1.5 hr, dose 10 mg/kg, route oral
[5] = Tmax in streptozotocin-induced diabetes mellitus model of Sprague-Dawley rat at 10 mg/kg, po; format: ADME, organism-based; parameters: dose 10 mg/kg, route oral; conditions: in vivo
[6] = tested on: Liver; assay: Increase of CYP3A2 level in streptozotocin-induced diabetes mellitus model of Sprague-Dawley rat liver by Western blot analysis relative to wild type rat; format: ADME, tissue-based
How it was run: (§1)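 Rats from the STZ 65 mg/kg i.p. protocol versus citrate-treated age-matched controls, day 35. Hepatic microsomes or duodenal and jejunal homogenates (20 µg protein) run on 10% SDS-PAGE and probed with mouse anti-rat CYP3A1 monoclonal and rabbit anti-rat CYP3A2 polyclonal antibodies; band densitometry expressed relative to controls; mean ± S.D., four rats.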

[7] = tested on: Intestine; assay: Decrease of CYP3A1 level in streptozotocin-induced diabetes mellitus model of Sprague-Dawley rat intestine by Western blot analysis; format: ADME; how it was run: as §1
[8] = Tmax in Sprague-Dawley rat portal vein plasma at 10 mg/kg, po; format: ADME, organism-based; parameters: dose 10 mg/kg, route oral
[9] = tested on: Intestine; assay: Decrease of CYP3A2 level in streptozotocin-induced diabetes mellitus model of Sprague-Dawley rat intestine by Western blot analysis; format: ADME; how it was run: as §1
[10] = tested on: Liver; assay: Increase of CYP3A1 level in streptozotocin-induced diabetes mellitus model of Sprague-Dawley rat liver by Western blot analysis relative to wild type rat; format: ADME, tissue-based; how it was run: as §1
[11] = Cmax in Sprague-Dawley rat portal vein plasma at 10 mg/kg, po; format: ADME, organism-based; parameters: dose 10 mg/kg, route oral
[12] = Tmax in Sprague-Dawley rat at 10 mg/kg, po; format: ADME, organism-based; parameters: dose 10 mg/kg, route oral; conditions: in vivo
[13] = Tmax in streptozotocin-induced diabetes mellitus model of Sprague-Dawley rat portal vein plasma at 10 mg/kg, po; format: ADME, organism-based; parameters: dose 10 mg/kg, route oral
[14] = AUC (0 to 90 mins) in Sprague-Dawley rat portal vein plasma at 10 mg/kg, po; format: ADME, organism-based; parameters: time < 1.5 hr, dose 10 mg/kg, route oral

Structure (SMILES) | Ratio AUC [1] | Ratio AUC [2] | Cmax [3] | AUC(0-t) at 1.5 h [4] | Tmax [5] | Activity [6] | Activity [7] | Tmax [8] | Activity [9] | Activity [10] | Cmax [11] | Tmax [12] | Tmax [13] | AUC(0-t) at 1.5 h [14]
COc1ccc(CCNCCCC(C#N)(c2ccc(OC)c(OC)c2)C(C)C)cc1OC.Cl (centres undefined) | 0.69 | 0.43 | – | – | – | – | – | – | – | – | – | – | – | –
COc1ccc(CCN(C)CCCC(C#N)(c2ccc(OC)c(OC)c2)C(C)C)cc1OC (centres undefined) | – | – | 5830 ng/mL | 7030 ng·h/mL | 21.7 min | 151% | Toxic | 37.5 min | Toxic | 50% | 1440 ng/mL | 34 min | 30 min | 1460 ng·h/mL
